From PubChem BioAssay AID540295 (The Scripps Research Institute Molecular Screening Center, 2011)
The campaign covered roughly 360,000 compounds. About 1,700 (0.47%) were called active.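 Rule for the calls: active = inhibition above its plate's cutoff, the mean of tested wells on that plate plus 3 SD (cut at about 29% in these data); inactive = the rest.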 What follows is part of a selection rich in actives, with near analogues and random picks from the rest.

What follows are molecules tested against Melanocortin receptor 4 (Homo sapiens) (UniProt P32245) (assay: MC4R antagonists of cAMP signaling, primary screen, cell-based, TR-FRET, antagonist arm of biased-ligand search (AID 540295;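 note: 0% = Melanotan II alone and 100% = Melanotan II plus saturating MCL0020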)). Settings: MC4R-expressing cells, MTII-stimulated cAMP, LANCE TR-FRET; at 6.5 µM; active compounds read high.
Chain of Melanocortin receptor 4 (Homo sapiens) (P32245 whole entry, looked up): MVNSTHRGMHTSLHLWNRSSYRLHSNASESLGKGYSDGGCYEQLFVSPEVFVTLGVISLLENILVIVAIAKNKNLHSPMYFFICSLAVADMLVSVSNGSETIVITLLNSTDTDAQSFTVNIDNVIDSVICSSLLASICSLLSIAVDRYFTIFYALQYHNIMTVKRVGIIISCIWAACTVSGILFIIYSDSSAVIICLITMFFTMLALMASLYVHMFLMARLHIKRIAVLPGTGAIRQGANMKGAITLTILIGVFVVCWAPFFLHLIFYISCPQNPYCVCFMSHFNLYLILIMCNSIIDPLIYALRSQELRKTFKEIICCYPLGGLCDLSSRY
Summary of the method: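 Material – human MC4R-expressing U2OS cells · Repeats – no replicates · Detection – TR-FRET with Eu-cAMP and labeled anti-cAMP, 671 nm · Times – compound 30 min, challenge 1 h, detection 1 h · Compound – single nominal compound dose of 6.5 µM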
For Cc1cc(-c2csc(N)n2)c(C)n1-c1ccccc1, the inhibition was 4% (inactive).
Brc1c(CSc2nncc3ccccc23)nc2ccccn12 was tested, and the inhibition was 0.34% (inactive).
CCC1CCCCN1CCCNC(=O)c1cc2c(Cl)nc3ccccc3c2s1 (centres undefined) was tested, and the inhibition was -9.04% (inactive).
CCOc1ccc(-c2nc(N)ncc2-c2ccccc2OC)c(O)c1 was tested, and the inhibition was -2.31% (inactive).
In the case of Cc1ccc(NC(=O)Cn2c(=O)n(CCC(=O)NC3CCN(Cc4ccccc4)CC3)c(=O)c3ccccc32)cc1, the inhibition is reported as 8.52% (inactive).
For COc1ccc(NC(=O)/C(Cl)=C(/Cl)S(=O)Cc2ccc(C)cc2)cn1 (centres undefined), the inhibition was 57.8% (active).
In the case of Cc1ccc(Sc2ccc(NC(=O)c3ccc(F)cc3)cc2C#N)cc1, the inhibition is reported as 33.5% (active).
In the case of Cc1csc(CN(C)C(=O)CC2C(=O)NCCN2CC(C)(C)C)n1 (centres undefined), the inhibition is reported as 4.33% (inactive).
COc1ccc(C(C[N+](=O)[O-])n2nc(C)cc2C)cc1 (centres undefined) was tested, and the inhibition was 46.6% (active).
For CCOC(=O)c1c(NC(=O)COC(=O)c2ccc(S(=O)(=O)C(F)F)cc2)sc(C(=O)N(C)C)c1C, the inhibition was 8.14% (inactive).
CCCCn1nc(C(=O)N2CCc3ccccc32)c2ccccc2c1=O was tested, and the inhibition was 9.32% (inactive).
With CC(C)Oc1c(Br)cc(Br)cc1/C=N/NC(N)=S the inhibition was 31.4% (active).
For COc1ccc(NC2CCCN(C(=O)c3ccccc3-c3ncc[nH]3)C2)cc1 (centres undefined), the inhibition was 4.61% (inactive).
CCCc1nc2oc3c(OCC)ncnc3c2c2c1COC(C)(C)C2 was tested, and the inhibition was 2.51% (inactive).
For O=C1NC(c2ccccc2)CCC1(Cl)Cl (centres undefined), the inhibition was 3.93% (inactive).
With COc1ccc(Cl)cc1NC(=O)NCC1CCN(Cc2ccccc2F)CC1 the inhibition was 3.98% (inactive).
Cc1cccc(CS(=O)(=O)c2ncc(Cl)c(C(=O)Nc3ccc(F)cc3)n2)c1 was tested, and the inhibition was 12.4% (inactive).
With COc1ccc2oc(N)c(C=O)c(=O)c2c1 the inhibition was 37.6% (active).
In the case of C[C@H]([C@@H](O)[C@@H](O)[C@@H](C)C(C)(C)C)[C@H]1CC[C@H]2C3CC[C@H]4C[C@H](OS(=O)(=O)O)[C@@H](OS(=O)(=O)O)C[C@]4(C)[C@H]3CC[C@]12C (some centres undefined), the inhibition is reported as 9.52% (inactive).
O=C(NCc1ccccc1)C1=C[C@@H](c2ccccc2)C[C@@H](OCCCCO)O1 was tested, and the inhibition was -12.3% (inactive).
O=C(OCc1ccc([N+](=O)[O-])cc1)C1CC(=O)N(Cc2ccccc2Cl)C1 (centres undefined) was tested, and the inhibition was 7.18% (inactive).
CCCCOc1ccc(C(=O)N/C(=C/C=C/c2ccccc2)C(=O)N2CCOCC2)cc1 was tested, and the inhibition was 3.43% (inactive).
CN(C)/C(CN1CCCCC1)=C1\N=C(c2ccccc2)OC1=O was tested, and the inhibition was 7.27% (inactive).
CCOc1ncccc1C(=O)NCCc1ccc(OC)cc1 was tested, and the inhibition was -0.79% (inactive).
In the case of Cc1ccc(NC(=O)c2c(NC(=O)CCC(=O)O)sc3c2CCCCC3)cc1, the inhibition is reported as 32% (active).
NC(=O)c1ccc(NC(=O)COC(=O)c2c3c(nc4ccccc24)/C(=C\c2ccc4c(c2)OCO4)CCC3)cc1 was tested, and the inhibition was -10% (inactive).
COc1ccccc1-c1nnc(NC(=O)c2cccc(N3C(=O)CCC3=O)c2)o1 was tested, and the inhibition was 17.9% (inactive).
In the case of COc1ccc(N2C(=O)C3C(C2=O)C(C(=O)c2ccccc2)N2CCCC32)cc1 (centres undefined), the inhibition is reported as 30.8% (active).
In the case of CC(C)Nc1nc(NCCOc2ccccc2Cl)c2sccc2n1, the inhibition is reported as -7.14% (inactive).
For Cc1ccc(NC(=O)CCNC(=O)c2ccc([N+](=O)[O-])cc2)cc1S(=O)(=O)N1CCOCC1, the inhibition was -2.86% (inactive).
CC1(C)CC(N2CCN(C(c3ccccc3)c3ccccc3)CC2)=CC(=[N+]2CCCCC2)C1 was tested, and the inhibition was 5.45% (inactive).
CCN(C(=O)CSc1ncnc2sccc12)c1c(N)n(Cc2ccccc2)c(=O)[nH]c1=O was tested, and the inhibition was -1.83% (inactive).
For O=C(CSc1nc2ccc(Nc3nc(N4CCOCC4)nc(N4CCOCC4)n3)cc2s1)NCc1ccco1, the inhibition was 29.5% (active).
For O=C(COC(=O)c1c2c(nc3ccccc13)CCCC2)c1ccc(Br)s1, the inhibition was 33.9% (active).
With Cc1c(Cl)cccc1NC(=S)NCC(O)c1ccccc1 (centres undefined) the inhibition was 3.92% (inactive).
For COc1ccccc1N(CC(=O)Nc1c(C)n(C)n(-c2ccccc2)c1=O)S(=O)(=O)c1ccccc1, the inhibition was -1.81% (inactive).
O=C(Nc1ccccc1)c1nnsc1S(=O)(=O)c1ccc(Cl)cc1 was tested, and the inhibition was 22.3% (inactive).
For Cc1c(CNCCc2ccccc2)c(C(=O)O)c(C)n1-c1ccccc1, the inhibition was 11.5% (inactive).
CN(C)C(=O)c1cccc(-c2cnc3c(NC=O)cc(-c4ccc(F)cc4)cn23)c1 was tested, and the inhibition was -2.24% (inactive).
For Cc1csc(/N=C/N(C)C)c1C#N, the inhibition was 1.05% (inactive).
For Cc1cccc(OCC(O)Cn2c(N3CCCCC3)nc3c2c(=O)[nH]c(=O)n3C)c1 (centres undefined), the inhibition was 32.4% (active).
With COc1ccc(C(=O)OCC(=O)NCC2CCCO2)cc1[N+](=O)[O-] (centres undefined) the inhibition was 1.35% (inactive).
In the case of COc1ccc2oc(N)nc2c1, the inhibition is reported as -3.46% (inactive).
Cc1ccc(S(=O)(=O)N(CC(=O)NCc2ccco2)c2ccccc2C)cc1 was tested, and the inhibition was 12.4% (inactive).
With COc1ccc(-n2nc(C(=O)NCC(=O)N3CCN(c4ccccc4OC)CC3)c3ccccc3c2=O)c(OC)c1 the inhibition was 1.93% (inactive).
With OC(CN1C2=NCCCN2c2ccccc21)c1ccc(Br)cc1 (centres undefined) the inhibition was -7.35% (inactive).
For COc1cccc(CSc2nc3nc(C)cc(C)n3n2)c1, the inhibition was -3.34% (inactive).
With O=C1CCC(=O)N(c2ccccc2)N1 the inhibition was 22.5% (inactive).
For O=C(NCc1ccccc1)C1=C[C@@H](C2CCCCC2)C[C@@H](OCc2ccc(CO)cc2)O1, the inhibition was 4.66% (inactive).
Cc1cc(=O)c2ccc(NC(=O)c3ccccc3)cc2[nH]1 was tested, and the inhibition was 0.31% (inactive).
With O=C(Nc1ccc(S(=O)(=O)Nc2nccs2)cc1)c1cccc(S(=O)(=O)N2CCOCC2)c1 the inhibition was 13.1% (inactive).
For O=C(NCc1cccnc1)c1cc(S(=O)(=O)N2CCOCC2)c(Cl)cc1Cl, the inhibition was 2.73% (inactive).
In the case of COc1ccc(C(=O)N2CCCCC2c2cc(C(=O)Nc3ccc(F)c(Cl)c3)no2)cc1 (centres undefined), the inhibition is reported as 16.2% (inactive).
For CC(=O)N1CCN(S(=O)(=O)c2c(F)cc(F)c(Cl)c2F)CC1, the inhibition was 32.7% (active).
For Cc1ccccc1N1CC(C(=O)Nc2ccc3c(c2)OCO3)CC1=O (centres undefined), the inhibition was 8.22% (inactive).
For Cc1ccc(OCC(=O)Nc2ccc(NC(=O)c3cccs3)cc2)c(C)c1, the inhibition was 29.7% (active).
In the case of Cc1ccc(-c2nnc(CN3CCN(C)CC3)o2)cc1, the inhibition is reported as 30.6% (active).
In the case of O=S(=O)(NCC1CCCO1)c1cnc(Cl)c(Cl)c1 (centres undefined), the inhibition is reported as 24.7% (inactive).
For Cc1nnc(N/N=C/C2CC=CCC2)[nH]c1=O (centres undefined), the inhibition was 33.9% (active).
